Test results as given in ChEMBL document CHEMBL1124765, “Synthesis and biological properties of novel phosphotriesters: a new approach to the introduction of biologically active nucleotides into cells” (J Med Chem, 1990).
Converted amounts (≈) assume the structure as drawn. “And” between values parts separate entries of the source, which are not always exact repeats. Equal values may be shown once.

What was measured:
[1] = pKa value was determined; format: physicochemical
[2] = species on record: Mus musculus; assay: Mean time survival (MTS) of the mice at the end of 28 or 49 days.; format: functional
In short: (§1)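 Inocula were TK⁻ HSV-1 at 10⁶ CCID50/0.05 mL or HSV-1 KOS at 10^4.7 PFU/0.05 mL. Test formulations in DMSO were applied topically four times daily for 5 days, starting at infection. Skin lesions, hind-leg paralysis and death were recorded daily for 28 (KOS) or 49 (TK⁻) days, with five mice per group.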

[3] = system: Mus musculus; assay: Topical treatment of intracutaneous TK- herpes simplex virus type 1 of strain VMW 1837 infection of Nu/nu mice for mean day of appearance of skin lesions and/or paralysis of the hind legs at 0.3% concentration (v/v in DMSO); format: functional; in short: as §1
[4] = system: Mus musculus; assay: Topical treatment of intracutaneous TK- herpes simplex virus type 1 of strain VMW 1837 infection of Nu/nu mice for mean day of appearance of skin lesions and/or paralysis of the hind legs at 1% concentration (v/v in DMSO); format: functional; in short: as §1
[5] = system: Mus musculus; assay: Topical treatment of intracutaneous TK- herpes simplex virus type 1 of strain VMW 1837 infection of Nu/nu mice for mean day of appearance of skin lesions and/or paralysis of the hind legs at 3% concentration (v/v in DMSO); format: functional; in short: as §1
[6] = species on record: Oryctolagus cuniculus; assay: Evaluated for the minimum cytotoxic concentration (MCC) upon preincubation of rabbit kidney cells in medium containing 10% fetal calf serum at 37 degree Celsius for 24 hr; format: functional
In short: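 Primary rabbit kidney cell cultures were exposed to compounds, some preincubated 24 h at 37 °C in medium with 10% fetal calf serum. The minimum cytotoxic concentration was the level causing a microscopically detectable change in normal cell morphology.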

[7] = system: Human alphaherpesvirus 1; assay: Evaluated for the minimum inhibitory concentration (MIC) in primary rabbit kidney (PRK) by 50% against TK- herpes simplex virus type 1 (TK- HSV-1) with strain VMW 1837; format: functional
In short: (§2)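 Confluent primary rabbit kidney cell monolayers were infected with 100 CCID50 of virus. After 1 h adsorption, residual virus was removed and cells were incubated with serial compound concentrations. Cytopathogenicity was scored once it reached completion in untreated infected controls. The endpoint was the concentration reducing virus-induced cytopathogenicity by 50%.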

[8] = system: Human alphaherpesvirus 1; assay: (§3) Evaluated for the minimum inhibitory concentration (MIC) in primary rabbit kidney (PRK), by 50% upon preincubation in medium containing 10% fetal calf serum at 37 degree Celsius for 24 hr against TK- herpes simplex virus type 1 (TK- HSV-1) with s; format: functional
In short: (§4)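 Compounds were preincubated in medium with 10% fetal calf serum for 24 h at 37 °C before addition to the cells. Confluent primary rabbit kidney monolayers were infected with 100 CCID50 of virus and adsorbed for 1 h. Residual virus was removed and cells were incubated with varying compound concentrations. The endpoint was 50% reduction of cytopathogenicity, read when infected controls reached full CPE.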

[9] = system: Human alphaherpesvirus 1; assay: Evaluated for the minimum inhibitory concentration (MIC) in primary rabbit kidney (PRK), by 50% against TK- herpes simplex virus type 1 (TK- HSV-1) with strain B2006; format: functional; in short: as §2
[10] = system: Human alphaherpesvirus 1; assay: as §3; format: functional; in short: as §4; remark: listed apart in the source
[11] = system: Vaccinia virus; assay: Evaluated for the minimum inhibitory concentration (MIC) in primary rabbit kidney (PRK), by 50% upon preincubation in medium containing 10% fetal calf serum at 37 degree Celsius for 24 hr against Vaccinia virus; format: functional; details: Orthopoxvirus vaccinia; in short: as §4
[12] = system: Vesicular stomatitis virus; assay: Evaluated for the minimum inhibitory concentration (MIC) in primary rabbit kidney (PRK) by 50% against Vesicular stomatitis virus; format: functional; in short: as §2
[13] = system: Human alphaherpesvirus 1; assay: Evaluated for the minimum inhibitory concentration (MIC) in primary rabbit kidney (PRK) by 50% upon preincubation in medium containing 10% fetal calf serum at 37 degree Celsius for 24 hr against herpes simplex virus type-1 (HSV-1) with strain F; format: functional; in short: as §4
[14] = system: Human alphaherpesvirus 1; assay: Evaluated for the minimum inhibitory concentration (MIC) in primary rabbit kidney (PRK) by 50% upon preincubation in medium containing 10% fetal calf serum at 37 degree Celsius for 24 hr against herpes simplex virus type-1 (HSV-1) with strain KOS; format: functional; in short: as §4
[15] = system: Human alphaherpesvirus 1; assay: Evaluated for the minimum inhibitory concentration (MIC) in primary rabbit kidney (PRK), by 50% upon preincubation in medium containing 10% fetal calf serum at 37 degree Centigrade for 24 hr against herpes simplex virus type-1 (HSV-1) with strain Mc; format: functional; in short: as §4
[16] = system: Vaccinia virus; assay: Evaluated for the minimum inhibitory concentration (MIC) in primary rabbit kidney (PRK) by 50% against Vaccinia virus; format: functional; details: Orthopoxvirus vaccinia; in short: as §2
[17] = system: Human alphaherpesvirus 2; assay: Evaluated for the minimum inhibitory concentration (MIC) in primary rabbit kidney (PRK), by 50% upon pre-incubation in medium containing 10% fetal calf serum at 37 degree Centigrade for 24 hr against herpes simplex virus type-2 (HSV-2) with strains 1; format: functional; in short: as §4
[18] = system: Human alphaherpesvirus 2; assay: Evaluated for the minimum inhibitory concentration (MIC) in primary rabbit kidney (PRK), by 50% upon preincubation in medium containing 10% fetal calf serum at 37 degree Celsius for 24 hr against herpes simplex virus type-2 (HSV-2) with strains G; format: functional; in short: as §4
[19] = system: Human alphaherpesvirus 2; assay: Evaluated for the minimum inhibitory concentration (MIC) in primary rabbit kidney (PRK), by 50% upon pre-incubation in medium containing 10% fetal calf serum at 37 degree Centigrade for 24 hr against herpes simplex virus type-2 (HSV-2) with strains L; format: functional; in short: as §4
[20] = system: Human alphaherpesvirus 1; assay: Evaluated for the minimum inhibitory concentration (MIC) in primary rabbit kidney (PRK) by 50% against herpes simplex virus type-1 (HSV-1) with strains KOS; format: functional
In short: (§5)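 Confluent primary rabbit kidney cell cultures infected with 100 CCID50 virus; after 1 h adsorption residual virus removed and cells incubated with varying compound concentrations. Cytopathogenicity scored when complete in infected untreated controls; MIC = concentration reducing virus-induced cytopathogenicity by 50%. Compounds tested as such or after preincubation in medium with 10% fetal calf serum, 24 h, 37 °C.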

[21] = system: Human alphaherpesvirus 1; assay: Evaluated for the minimum inhibitory concentration (MIC) in primary rabbit kidney (PRK) by 50% against herpes simplex virus type-1 (HSV-1) with strains McIntyre; format: functional; in short: as §5
[22] = system: Human alphaherpesvirus 2; assay: Evaluated for the minimum inhibitory concentration (MIC) in primary rabbit kidney (PRK) by 50% against herpes simplex virus type-2 (HSV-2) with strains 196; format: functional; in short: as §5
[23] = system: Human alphaherpesvirus 2; assay: Evaluated for the minimum inhibitory concentration (MIC) in primary rabbit kidney (PRK) by 50% against herpes simplex virus type-2 (HSV-2) with strains Lyons; format: functional; in short: as §5
[24] = system: Vesicular stomatitis virus; assay: Evaluated for the minimum inhibitory concentration (MIC) in primary rabbit kidney (PRK), by 50% upon preincubation in medium containing 10% fetal calf serum at 37 degree Celsius for 24 hr against vesicular stomatitis virus; format: functional; in short: as §4
[25] = system: Human alphaherpesvirus 1; assay: Evaluated for the minimum inhibitory concentration (MIC) in primary rabbit kidney (PRK) by 50% against herpes simplex virus type-1 (HSV-1) with strains F; format: functional; in short: as §5

## CSc1ccc(OP(=O)(OC[C@H]2O[C@@H](n3cc(C)c(=O)[nH]c3=O)C[C@@H]2OC(C)=O)OC[C@H]2O[C@@H](n3cc(C)c(=O)[nH]c3=O)C[C@@H]2OC(C)=O)cc1
[1]
  pKa: 9.53

## CS(=O)(=O)c1ccc(OP(=O)(OCCOCn2cnc3c(O)nc(N)nc32)OCCOCn2cnc3c(O)nc(N)nc32)cc1
[2]
  MTS: 40.2 days and 40.6 days and 33.4 days
[3]
  Mean day appearance of lesions: 17.6
[4]
  Mean day appearance of lesions: 23.6
[5]
  Mean day appearance of lesions: 29.7
[6]
  MCC: 400 µg/mL
[6]; Oryctolagus cuniculus, kidney, read-out: MCC
  MCC: 400 µg/mL
[7]
  MIC: 70 mg/L (≈ 105 µM)
[8]
  MIC: 40 mg/L (≈ 60 µM)
[9]
  MIC: 150 mg/L (≈ 225 µM)
[10]
  MIC: 150 mg/L (≈ 225 µM)
[11]
  MIC: > 200 mg/L
[12]
  MIC: > 200 mg/L
[13]
  MIC: 0.4 mg/L (≈ 0.6 µM)
[14]
  MIC: 0.4 mg/L (≈ 0.6 µM)
[15]
  MIC: 0.7 mg/L (≈ 1.05 µM)
[16]
  MIC: > 200 mg/L
[17]
  MIC: 0.3 mg/L (≈ 0.45 µM)
[18]
  MIC: 0.2 mg/L (≈ 0.3 µM)
[19]
  MIC: 0.4 mg/L (≈ 0.6 µM)
[20]
  MIC: 0.7 mg/L (≈ 1.05 µM)
[21]
  MIC: 1 mg/L (≈ 1.5 µM)
[22]
  MIC: 0.4 mg/L (≈ 0.6 µM)
[23]
  MIC: 0.4 mg/L (≈ 0.6 µM)
[24]
  MIC: > 200 mg/L
[25]
  MIC: 0.7 mg/L (≈ 1.05 µM)
